Reference: the RNAGym collection of RNA variant scans (doi:10.1126/science.aae0568)
Fewer inactive variants are shown than the library holds.

B1: tRNA (parent)
chain: GUUCCGUUGGCGUAAUGGUAACGCGUCUCCCUCCUAAGGAGAAGACUGCGGGUUCGAGUCCCGUACGGAACG

Variants of: B1
Experiment: yeast fitness relative to wild type (ratio to wild type); higher = fitter; tRNA-Arg(CCU), competitive growth, 37 C, YPD
Summary of the method: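 Amplicons of the tRNA-Arg(CCU) gene were sequenced, 100-nucleotide paired-end, from the start population and from each end population of a pooled yeast competition. The competition, in six parallel replicates, lasted 24 hours in YPD at 37°C. Fitness relative to wild type was calculated from changes in genotype frequencies. Genotypes had to have ≥ 100 starting reads, and estimates < 0.5 were set to 0.5.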

Variant | yeast fitness
GUUCGGUUGGCGUAAUGGUAACGCGUCUUCCUCCUAAGGAGAACACUGCGGGUUCGAGUCCCGUACGGAACG | ≤ 0.5
GUUCGGUUGGCGUAAUGGUAACGCGUCUUCCUCCUAAGGAGACGACUGCGGGUUCGAGUCCCGUACGGAACG | 0.537
GUUCGGUUGGCGUAAUGGUAACGCGUCUACCUCCUAAGGAGAAGACUGCGGGUUCGACUCCCGGACGGAACG | 0.545
GUUCGGUUGGCGUAAUGGUAACGCGUCUUCCUCCUAGGGAGAAGACUGCGGGUUCGAGUCCCGUGCGGAACG | ≤ 0.5
GUUCGGUUGGCGUAAUGGUAACGCGUCUCCCUCGUAAGGAGAAGACUGCGGGUUCGAGUCCUGUACGGAACG | 0.531
GUUCGGUUGGCGUAAUGGUAACGCGUCUCCCUGCUAAGGUGAAGACUGCGGGUUCGAGUCCCGUACGGAACG | ≤ 0.5
GUUCGGUUGGCGUAAUGGUAACGCGUCUGCCUCCUAAGGACAAGACUGCGGGUUCGUGUCCCGUACGGAACG | ≤ 0.5
GUUCGGUUGGCGUAAUGGUAACGCGUCUGCCUCCUAAGGAGAAGAGUGCGGGUUCGAGUCCCGUACGGAACG | ≤ 0.5
GUUCGGUUGGCGUAAUGGUAACGCGUCUCGCUCCUAAGGAGAAGACUGCGGGUUCGAGUCCCGUAAGGAACG | ≤ 0.5
GUUCGGUUGGCGUAAUGGUAACGCGUCUCCCUGCUAAGGUGAAGACUGCGGGUUCGAGUCCCGUCCGGAACG | ≤ 0.5
GUUCGGUUGGCGUAAUGGUAACGCGUCUCCCUCAUAAGGAGAAGACUGUGGGUUCGAGUCCCGUACGGAACG | ≤ 0.5
GUUCGGUUGGCGUAAUGGUAACGCGUCUCCCUCGUAAGGAGAAGAUUGUGGGUUCGAGUCCCGUACGGAACG | ≤ 0.5
GUUCGGUUGGCGUAAUGGUAACGCGUCUCCUUCCUAAGGAGAAGACUGGGGGUUCGAGUCCCGUACGGAACG | 0.576
GUUCGGUUGGCGUAAUGGUAACGCGUUUCCCUCCUAAGGAGAAGACUGAGGGUCCGAGUGCCGUACGGAACG | ≤ 0.5
GUUCGGUUGGCGUAAUGGUAACGCGUCUCCCUCAUUAGGAGAAGACUGCGCGUUCAAGUCCCGUACGGAACG | 0.797
GUUCGGUUGGCGUAAUGGUAACGCGUCUACCUCCUAAGGAGAAGACUGCGGGCUCGAGUCCAGUACAGAACG | ≤ 0.5
GUUCGGUUGGCGUAAUGGUAACGCGUCUCGCUCCUAACGAGAAGACUGCGGGUUCCAGUCCCGUACGGAACG | 0.621
GUUCGGUUGGCGUAAUGGUAACGCGUUUCCCUCAUAAGGAGAAGACUGCGAGUUCGAGUCCCGUACGGAACG | ≤ 0.5
GUUCGGUUGGCGUAAUGGUAACGCGUCUCACUCCUAAGGGGAAGACUGCGGGUUCGAGUCCCGUACGGAUCG | ≤ 0.5

Variant | yeast fitness
GUUCGGUUGGCGUAAUGGUAACGCGUCUCUCUCCUAAGGAGAAGACAGCGAGUUCGGGUCCCGUACGGAACG | ≤ 0.5
GUUCGGUUGGCGUAAUGGUAACGCGUCUCCGUCCUAAGGAGUAGACUGCGGGUUCGAGUCCCGUACGGAACG | 0.623
GUUCGGUUGGCGUAAUGGUAACGCGUCUUCCUCCUAUCGAGAAGACUGCGGGUUCGAGUCCCGUACGGAACG | ≤ 0.5
GUUCGGUUGGCGUAAUGGUAACGCGUCUUCCUCCUAAGGAGAAGACUGCGGGUUCGAGUCCCGUAUGGAACG | 0.57
GUUCGGUUGGCGUAAUGGUAACGCGUCUACCUCCUAAGGAGAAGACUGCGGAUUCGAGUCCCGUACGGAACG | 0.695
GUUCGGUUGGCGUAAUGGUAACGCGUCUCCUUCCUCAAGAGAAGACUGCGGGUUCGAGUCCCGUACGGAACG | 0.557
GUUCGGUUGGCGUAAUGGUAACGCGUCUCCCUCAUCAGGAGGAGACUGCGGGUUCGAGUCCCGUACGGAACG | ≤ 0.5
GUUCGGUUGGCGUAAUGGUAACGCGUCUCACUCCUAAGGAGAAGACUGCGGGUUCGAGUCCCGUACGGAACG | 0.736
GUUCGGUUGGCGUAAUGGUAACGCGUCUCCCUCGUAAGGAGAAGACUGCGGGUUCGAGUCACGUACGGAACG | ≤ 0.5
GUUCGGUUGGCGUAAUGGUAACGCGUCUCUCCCCUAAGGAGAACACUGCGGGUUCGAGUCCCGUACGGAACG | ≤ 0.5
GUUCGGUUGGCGUAAUGGUAACGCGUCUCUCUCCUUAGGAGAAGACUGCGCGUUCGAGUCCCGUACGGAACG | ≤ 0.5
GUUCGGUUGGCGUAAUGGUAACGCGUCUCCCUCCUAAGGAGAAGACUGAGGGUUCGAGUCCCGUACGGAACG | 0.624
GUUCGGUUGGCGUAAUGGUAACGCGUCUGCCUCCUAAGGAGAAGACUGCGGGUUCGAGUCCCGUAAGGAACG | ≤ 0.5
GUUCGGUUGGCGUAAUGGUAACGCGUCUCCCUAGUAAGGAGAAGACUGCAGGUUCGAGUCCCGUACGGAACG | ≤ 0.5
GUUCGGUUGGCGUAAUGGUAACGCGUUUCCCUCCUAAGGAGAAGACUGCGGGUUCGAGUCCCGUACGGAACG | 0.651
GUUCGGUUGGCGUAAUGGUAACGCGUCUCCAUCCUAAGGAGAAGUCUGCGGGUUCGAGUCCCGUACGGAACG | 0.584
GUUCGGUUGGCGUAAUGGUAACGCGUCUCUCUCCUAAGGAGAAGACUGCGGGUUCGAGUCCCGUACCGAACG | 0.938
GUUCGGUUGGCGUAAUGGUAACGCGUCUCGCUGCUAUGGAGAAGACUGCGGGUUCGAGUCGCGUACGGAACG | ≤ 0.5
